No end group written: not given here.
Assays:
C3a receptor [1] = assay: C3a-induced degranulation, LAD2 cells; format: cell-based, human; conditions: LPS 1 and 10 μg/ml, C3a 10 nM, three experiments
Summary of the method: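 LAD2 cells (5 × 10^3 per well) in HEPES buffer with 0.1% BSA were pre-treated with buffer or E. coli LPS, then stimulated. Percent β-hexosaminidase release was taken against unstimulated cells lysed in 0.1% Triton X-100. Mean ± SEM, three experiments; two-way ANOVA with Bonferroni.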

C3a receptor [2] = assay: C3a-induced Ca2+ mobilization, LAD2 cells; format: cell-based, human
Summary of the method: (§1)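 LAD2 cells, kept in StemPro-34 with 100 ng/ml hSCF, were loaded with indo-1 AM (1 μM) for 30 min at room temperature. They were washed and resuspended in HEPES-buffered saline at 0.2 × 10^6 cells per run. E. coli LPS (serotype R515) was given as a 2 min pre-incubation or premixed with the peptide, followed by C3a. Fluorescence was read at excitation 355 nm and emission 410 nm. Traces are representative of three experiments.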

[3] = tested on: LAD2 cells endogenously expressing MrgX2; assay: Degranulation; format: cell-based, human; conditions: for effect of E. coli-LPS on HDP-induced mast cell degranulation (summary): Discussion summary
[4] = tested on: LAD2 cells endogenously expressing MrgX2; assay: Ca2+ mobilization, LAD2 cells; format: cell-based, human; conditions: for effect of E. coli-LPS on HDP-induced Ca2+ mobilization (summary): Discussion summary
Summary of the method: as §1

[5] = tested on: untransfected RBL-2H3 cells, which do not express MrgX2; conditions: no MrgX2; cited from earlier work
[6] = tested on: untransfected RBL-2H3 cells, which do not express MrgX2; conditions: no MrgX2; cited from earlier work; remark: listed apart in the source
macrophages = conditions: cited from earlier work

| Substance | effect of E. coli-LPS on C3a-induced degranulation (C3a receptor [1]) | effect of mixture of E. coli-LPS and hBD3 on C3a-induced Ca2+ mobilization (C3a receptor [2]; LPS 1 μg/ml + hBD3 100 nM, then C3a 10 nM) | effect of E. coli-LPS on C3a-induced Ca2+ response (C3a receptor [2]; LPS 1 μg/ml preincubated, C3a 10 nM) | effect of E. coli-LPS on C3a-induced Ca2+ response (LL-37 experiment) (C3a receptor [2]; LPS 10 μg/ml, pre-incubated or mixed with LL-37 1 μM, C3a 10 nM) | effect of E. coli-LPS on HDP-induced mast cell degranulation (summary) [3] | effect of E. coli-LPS on hBD3-induced degranulation ([3]; LAD2, LPS 1 and 10 μg/ml, hBD3 100 nM, mean ± SEM of three experiments) | effect of E. coli-LPS on HDP-induced Ca2+ mobilization (summary) [4] | effect of premixed E. coli-LPS on hBD3-induced Ca2+ response ([4]; LAD2, LPS 1 μg/ml premixed with hBD3 100 nM) | effect of E. coli-LPS preincubation on hBD3-induced Ca2+ response ([4]; LAD2, LPS 1 μg/ml, 2 min preincubation, hBD3 100 nM) | intracellular Ca2+ response in LAD2 cells ([4]; hBD3 100 nM, not back to basal level even after 5 min) | Ca2+ mobilization in untransfected RBL-2H3 cells, earlier work [5] | degranulation in untransfected RBL-2H3 cells, earlier work [6] | inhibition of LPS-induced cytokine generation in macrophages, hBD3 (macrophages) | effect of E. coli-LPS on LL-37-induced degranulation ([3]; LAD2, LPS 10 μg/ml, LL-37 1 μM, three experiments) | effect of E. coli-LPS on LL-37-induced Ca2+ mobilization ([4]; LAD2, LPS 10 μg/ml, 2 min pre-incubation or added simultaneously, LL-37 1 μM) |
| --- | --- | --- | --- | --- | --- | --- | --- | --- | --- | --- | --- | --- | --- | --- | --- |
| C3a: anaphylatoxin C3a; native complement C3a from Complement Technology | did not inhibit the response to C3a | not affected | no effect | no effect on the response to C3a |  |  |  |  |  |  |  |  |  |  |  |
| Human β-defensin3 (GIINTLQKYYCRVRGGRCAVLSCLPKEEQIGKCSTRGRKCCRRKK; not fully specified; ends and bridges not checked; UniProt P81534 23-67, looked up) [hBD3] |  |  |  |  | almost complete inhibition | substantial inhibition | almost complete inhibition | to the same extent as the 2 min pre-incubation protocol | complete inhibition | sustained intracellular Ca^2+ response | unresponsive | unresponsive | inhibit LPS-induced cytokine generation in macrophages |  |  |
| LL-37: human cathelicidin, host defense peptide |  |  |  |  | almost complete inhibition |  | almost complete inhibition |  |  |  | unresponsive | unresponsive |  | blocked | ablated |

— paper PMC4858174 (Innate immunity, 2015)
